Compounds with a hit are over-represented: about 1.9% of the library has one in this group of screens.
Runt-CBFb FRET = inhibitors of human RUNX1 Runt domain binding to CBFb | AID 1496 | inhibition, % at 20 µM | Cerulean-Runt/Venus-CBFb FRET ratio 530/480, 1 h | 220,000 compounds, 0.46% hits;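 active = inhibition over about 50% at 20 µM in the single-dose screen, limit read from the data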;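 also: 0% = DMSO wells and 100% = excess unlabeled CBFb competitor control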
Target sequence (Q01196 whole entry, looked up, the tested form may be a part): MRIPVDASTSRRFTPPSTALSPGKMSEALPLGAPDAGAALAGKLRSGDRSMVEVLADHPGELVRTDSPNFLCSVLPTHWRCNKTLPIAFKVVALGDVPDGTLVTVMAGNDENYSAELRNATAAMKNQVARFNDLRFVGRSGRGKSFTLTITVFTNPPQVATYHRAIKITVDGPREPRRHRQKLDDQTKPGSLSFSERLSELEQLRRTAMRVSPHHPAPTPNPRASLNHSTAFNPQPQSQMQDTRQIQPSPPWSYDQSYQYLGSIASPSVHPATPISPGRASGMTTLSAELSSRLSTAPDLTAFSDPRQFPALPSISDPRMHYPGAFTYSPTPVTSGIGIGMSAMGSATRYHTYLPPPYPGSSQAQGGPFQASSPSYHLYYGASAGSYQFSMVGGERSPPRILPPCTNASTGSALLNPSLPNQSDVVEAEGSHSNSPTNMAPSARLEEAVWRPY
Target sequence (Q13951 whole entry, looked up, the tested form may be a part): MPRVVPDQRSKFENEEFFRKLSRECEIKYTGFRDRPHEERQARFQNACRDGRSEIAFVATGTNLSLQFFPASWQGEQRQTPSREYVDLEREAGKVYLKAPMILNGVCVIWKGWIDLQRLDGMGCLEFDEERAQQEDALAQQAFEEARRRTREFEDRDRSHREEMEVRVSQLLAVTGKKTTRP
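Doses: 20 µM compound in 1% DMSO | Material: Cerulean-labeled Runt domain protein | Amount: Each fluorescent fusion protein 100 nM | Schedule: Two 1 h room-temperature incubations shielded from light | Measured by: FRET fluorescence | Evaluation: Loss of energy transfer signal | Controls: Unlabeled CBFb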
Hck Nef HTS = blocks Nef-activated human Hck kinase. Recombinant Hck-YEEI plus Nef, Z-Lyte FRET kinase assay. P08631. 220,000 compounds, 0.68% hits. AID 463187. inhibition, % at 20 µM;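 active = Hck-Nef kinase inhibition above about 50%, limit read from the data; inactive = inhibition below that limit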;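 also: 0% = DMSO with Hck plus Nef and 100% = Hck alone without Nef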
Runt-SMMHC FRET = Runt domain-CBFb-SMMHC interaction inhibition | inhibition, % at 20 µM | Cerulean-Runt/Venus-CBFb-SMMHC FRET ratio 530/480, 1 h | 220,000 compounds, 0.74% hits | Q01196+Q13951;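 active = mean inhibition across duplicate retests at 20 µM reaching about 50%, limit read from the data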;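 also: 0% = DMSO wells and 100% = wells with excess untagged CBFb-SMMHC; inhibitors lower the FRET ratio by blocking Runt binding to CBFb-SMMHC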
RanGTP-Impb inh = disruptors of Ran-importin-beta complex formation – biochemical, FRET, CFP-Ran, YFP-importin-beta, homogeneous, primary screen. 300,000 compounds, 1.1% hits. cell-free CFP-Ran/YFP-importin-beta FRET ratio. inhibition, % (concentration not given with the values);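 active = more than half of the replicate wells show a fall in the fluorescence ratio signal beyond about 16%, limit read from the data, passing the limit was not always enough; inconclusive = exactly half of the replicate wells pass the set limit; inactive = fewer than half of replicates pass the limit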;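 also: 0% = DMSO wells and 100% = Ran loaded with GDP instead of GTP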
An asterisk follows results filed as active; ? = inconclusive; . = no result given; + = active, no number.

SMILES	Runt-CBFb FRET	Hck Nef HTS	Runt-SMMHC FRET	RanGTP-Impb inh
Cc1ccc(S(=O)(=O)N2CCN(C(=O)CNC(=O)c3ccc(Br)o3)CC2)cc1	.	.	.	-4.7
C=CCN(CC=C)c1nc2ccccc2nc1C(C#N)C(=O)OC(C)C (stereo unspecified)	16.2	0.1	114.9*	28.7*
COC(=O)C1=C2c3[nH]c4ccccc4c3CCN2C(=O)CC1	.	.	.	3.2
COC(=O)c1c(NC(=O)C(C)C)sc2c1CCN(Cc1ccccc1)C2	.	.	.	54.3*
Cc1ccc(Cc2c(C)c(C#N)c3[nH]c4ccccc4n3c2=O)cc1	-0.6	25.3	1.8	21.4*
Cc1nnc(SCc2cc(=O)oc3cc(O)ccc23)n1Cc1ccccc1	84.7*	6.7	127.4*	11.6
O=S(=O)(O)c1ccc(N2N=C(c3ccccc3)CC2c2ccccc2)cc1 (stereo unspecified)	5.2	85.2*	21.6	?
CCOC(=O)c1sc(N/N=C/c2cc(Br)c(O)c(OC)c2)nc1C	.	.	.	27.3*
CCC(C)NC(=O)CC(C)C (stereo unspecified)	1.8	17.4	0.3	1.4
CCCCCCNc1c([N+](=O)[O-])c(=O)sc2ccccc12	0.4	-4.5	-4.3	147.2*
Cc1ccccc1Cn1nc(C)c(NC(=O)c2cc3nc(-c4ccco4)cc(C(F)(F)F)n3n2)c1C	-0.9	2.4	14.9	.
COc1cc(NC(=O)Nn2cnnc2)cc(OC)c1OC	.	.	.	0.8
COc1ccc(OC)c(NC(=O)CSc2ccc3nnc(-c4ccccn4)n3n2)c1	.	.	.	-0.5
O=C1c2ccccc2C(=O)N1CCc1csc(NNc2nc(CCN3C(=O)c4ccccc4C3=O)cs2)n1	.	69.2*	4.2	3.3
CCc1cc(=O)oc2c(C)c(O)c(CN3CCCCC3)cc12	73.4*	18.7	78.0*	53.4*
CCS(=O)(=O)Nc1ccc(-c2nc3cccnc3s2)cc1	31.8	+	74.5*	2.0
CCN1CC=C2C(C#N)=C(N)C(C#N)(C#N)[C@H](c3cccc(OC)c3OC)[C@H]2C1	40.8	17.7	62.0*	.
O=S1(=O)CCC(NC(=S)N2CCOCC2)C1 (stereo unspecified)	0.3	5.7	1.9	2.7
CC(C)Cc1nnc(NC(=O)CCC(=O)N2CCN(c3ccccc3F)CC2)s1	.	.	.	154.4*
Cc1nnc2sc(-c3ccc(NC(=O)c4cccnc4)cc3)nn12	.	-0.9	.	.
Cn1c(-c2cccc(Br)c2)cnc1NCc1ccccc1O	.	.	.	3.9
O=C(CSc1nnc(CNC(=O)c2ccco2)o1)Nc1ccccc1C(F)(F)F	.	.	.	1.4
COC(=O)c1c(N)n(-c2ccc(NC(C)=O)cc2)c2nc3ccccc3nc12	28.5	40.7	73.9*	7.4
COc1ccc(Nc2c3ccccc3nc3ccccc23)cc1	.	.	.	66.7*
Cc1nc2cc(N3CCN(C)CC3)c(NC(=O)Cc3ccccc3)cc2c(=O)n1Cc1ccccc1	-2.2	2.0	-1.0	6.7
SMILES	Runt-CBFb FRET	Hck Nef HTS	Runt-SMMHC FRET	RanGTP-Impb inh
Cc1ccc(C(=O)Oc2cccnc2)cc1[N+](=O)[O-]	101.7*	5.0	1.9	1.2
Clc1cnc(N/N=C/c2cccs2)c(Cl)c1	-1.4	1.5	2.1	-3.8
O=C(Cc1ccc(S(=O)(=O)N2CCOCC2)s1)Nc1ccccc1N1CCCC1	.	.	.	18.8*
Cc1cc2oc(=O)cc(CN(C)Cc3cccc(F)c3)c2cc1C	.	.	.	0.9
O=C(c1ccccc1)c1ccc2ccccc2n1	-1.9	0.6	0.5	-1.8
Cc1c(Br)c(=O)oc2c(C)c(O)ccc12	48.4	38.6	73.2*	32.8*
O=c1c2c([nH]c3ccccc13)CCCC2	-3.3	-1.0	-1.9	1.8
Nc1nc2nc(-c3ccc(Cl)cc3)cc(C(F)(F)F)n2n1	23.7	-2.2	76.1*	?
O=C(Cc1ccc(F)cc1)N1CCC(N2CCC(C(=O)N3CCOCC3)CC2)CC1	-1.4	21.8	-3.3	3.0
Cn1cc(-c2ccccc2C(=O)O)c(=O)c2cc(Cl)ccc21	.	.	.	2.6
COc1cc(-c2onc3ccc(Br)cc23)cc(OC)c1OC	67.2*	21.6	110.6*	10.0
Cc1cccn2c(=O)c3cc(C#N)c(=NC(=O)c4ccco4)n(Cc4ccco4)c3nc12	9.6	22.5	88.1*	119.9*

Assay outcomes from PubChem BioAssay.
